The values that follow come from paper PMC9116722 (Cancer chemotherapy and pharmacology, 2022).

For data set [1], the system named is PARP 1/2. The note with it: paired tumor biopsies and PBMCs, 3–6 hours after 25- or 50-mg dose ref 10; cited from earlier work.
The subject of data set [2] is γ-H2AX. Kind of data set: Nuclear γ-H2AX staining in tumor biopsies. The note with it: 10 cases, 4 pre-post biopsy pairs, DL8. Type of data set: in vivo, human.
Data set [3] relates to ovarian cancer. To be noted: phase II single-agent, ovarian cancer ref 46; cited from earlier work.
Data set [4] in a line: Non-compartmental pharmacokinetics. It counts as in vivo, human. Put shortly:
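Patients took oral drug twice daily, continuously, at 50–500 mg BID. Plasma parent drug and active metabolite M8 were measured by a validated assay. Parameters were derived non-compartmentally on day 1 and reported as geometric mean (SD). Accumulation indices for Cmax and AUC0–8 were compared with theoretical values from D1 half-lives. Dose proportionality was tested on day-1 Cmax and AUC0-inf (95% CI of coefficient including 1).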

The mark [5] stands for this setting: geometric mean (standard deviation).

Regarding `C[C@]1(c2nc3c(C(N)=O)cccc3[nH]2)CCCN1` [veliparib], the “PARP 1/2 inhibition” value in data set [1] is on record as > 90%. Moreover, the “treatment-induced change in nuclear γ-H2AX staining” value in data set [2] is “minimal treatment-induced changes without consistent direction”. In addition, the response rate in data set [3] was 26%. In addition, the PK dose dependence result in data set [4] (50-500 mg BID) was “linear with dose”. The theoretical accumulation index in data set [4] (calculated from D1 half-lives, geometric mean (SD)) is recorded as 1.34 (1.12). For the same compound, in data set [4] (setting [5]), the “accumulation index for AUC0–8” value is reported as 1.30 (1.29) and the “accumulation index for Cmax” value is 1.24 (1.37). Moreover, in data set [4] (human, in vivo, oral), the Vd/F (commonly the apparent distribution volume after extravascular dosing) came out at 123 L. The Cl/F in data set [4] (non-compartmental, current study) was 15.9 (1.40) L/h.
